These results are taken from ChEMBL document CHEMBL1126325, “Inhibition of pig kidney L-aromatic amino acid decarboxylase by 2,3-methano-m-tyrosines” (J Med Chem, 1992).

Test [1] addresses T1, Aromatic-L-amino-acid decarboxylase (Sus scrofa, UniProt P80041).
T1 sequence (P80041 whole entry): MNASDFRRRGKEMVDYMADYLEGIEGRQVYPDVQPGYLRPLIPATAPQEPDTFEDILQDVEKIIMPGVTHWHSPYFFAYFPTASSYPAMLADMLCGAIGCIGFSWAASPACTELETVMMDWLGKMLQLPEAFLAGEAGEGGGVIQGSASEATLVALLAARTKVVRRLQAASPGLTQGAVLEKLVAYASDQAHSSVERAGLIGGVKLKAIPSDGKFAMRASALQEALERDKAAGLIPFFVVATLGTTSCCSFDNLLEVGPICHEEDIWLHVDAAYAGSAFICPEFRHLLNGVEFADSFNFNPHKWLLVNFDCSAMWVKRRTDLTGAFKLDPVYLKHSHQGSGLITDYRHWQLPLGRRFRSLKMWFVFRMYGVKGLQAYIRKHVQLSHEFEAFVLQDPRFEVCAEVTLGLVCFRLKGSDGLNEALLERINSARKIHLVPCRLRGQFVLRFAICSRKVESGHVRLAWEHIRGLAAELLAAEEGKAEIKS
As to the kind of experiment: Inhibitory activity against pig kidney L-aromatic amino acid decarboxylase (Dopamine decarboxylase). In outline: (§1)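 The enzyme was purified from pig kidney. The crude extract was clarified with Bioacryl-BP-1000 and centrifuged, then run over DEAE-cellulose, phenyl Sepharose CL-4B and Sephacryl S-300. Decarboxylase activity was measured by a continuous spectrophotometric CO₂-detection procedure using a commercial CO₂ kit. Inhibition was expressed as Ki.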

For test [2], the target named is T1, Aromatic-L-amino-acid decarboxylase. As to the kind of experiment: Inhibitory activity against pig kidney L-aromatic amino acid decarboxylase (Dopa decarboxylase). In outline:
as §1

The target of test [3] is T2, Aromatic-L-amino-acid decarboxylase (Sus scrofa) (UniProt P80041).
T2 sequence (whole entry): T1 sequence (P80041 whole entry)
As to the kind of experiment: Relative inhibitory comparison to that of (+)D-m-Tyrosine.

Turning to `NC1(C(=O)O)CC1c1cccc(O)c1` (single isomer, unassigned; (+)) [listing 1 of 2 here], the affinity in test [1] corresponds to a Ki of 22 µM.

`NC1(C(=O)O)CC1c1cccc(O)c1` (single isomer, unassigned; (-)) [listing 1 of 2 here]: in test [2], the affinity, expressed as Ki, was 630 µM.

With `NC1(C(=O)O)CC1c1cccc(O)c1` (single isomer, unassigned; (+)) [listing 2 of 2 here], in test [3], the Relative inhibition worked out at 45.4.

Consider `NC1(C(=O)O)CC1c1cccc(O)c1` (single isomer, unassigned; (-)) [listing 2 of 2 here], for which the Relative inhibition in test [3] came to 1.6.

In turn, `N[C@@]1(C(=O)O)C[C@H]1c1cccc(O)c1` yielded a Relative inhibition in test [3] of 20.4. The Ki in test [2] was determined as 49 µM.

Consider `N[C@]1(C(=O)O)C[C@@H]1c1cccc(O)c1`, for which, in test [3], the Relative inhibition came out at 3. In test [2], this compound had a Ki of 330 µM.

As a reminder, the Ki is a measure of affinity in units of concentration, obtained from inhibition or displacement. A low value points to a stronger hold on the target.
